According to ChEMBL document CHEMBL2062387, “Blockade of STAT3 activation by sorafenib derivatives through enhancing SHP-1 phosphatase activity” (Eur J Med Chem, 2012):
Activity calls are given as the source filed them. No cut-off for these calls is given here.

Key:
[1] = molecular target: Tyrosine-protein phosphatase non-receptor type 6 (Homo sapiens) (UniProt P29350); assay: Induction of SHP1 activation in human PLC5 cells assessed as repression of survivin expression at 5 to 10 uM after 24 hrs by Western blot method; format: cell-based
Tyrosine-protein phosphatase non-receptor type 6 (Homo sapiens), sequence (P29350 whole entry): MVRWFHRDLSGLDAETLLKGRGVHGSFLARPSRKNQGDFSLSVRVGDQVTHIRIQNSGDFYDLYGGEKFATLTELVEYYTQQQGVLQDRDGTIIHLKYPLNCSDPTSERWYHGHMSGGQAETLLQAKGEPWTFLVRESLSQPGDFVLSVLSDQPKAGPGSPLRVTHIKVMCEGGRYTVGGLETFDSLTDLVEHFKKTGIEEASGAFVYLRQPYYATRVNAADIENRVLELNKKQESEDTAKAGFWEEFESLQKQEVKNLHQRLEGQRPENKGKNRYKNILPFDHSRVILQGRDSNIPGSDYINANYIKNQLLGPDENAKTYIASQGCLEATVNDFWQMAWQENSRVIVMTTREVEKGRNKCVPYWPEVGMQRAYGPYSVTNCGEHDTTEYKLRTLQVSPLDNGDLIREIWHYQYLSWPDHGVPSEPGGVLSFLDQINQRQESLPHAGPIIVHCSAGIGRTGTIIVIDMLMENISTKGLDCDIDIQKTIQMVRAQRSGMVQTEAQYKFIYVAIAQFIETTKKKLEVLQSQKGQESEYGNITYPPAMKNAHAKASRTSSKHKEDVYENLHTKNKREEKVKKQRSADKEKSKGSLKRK
Procedure, shortened: (§1)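 PLC5 cells were treated at 5 and 10 µM for 24 h in serum-free medium. Lysates were immunoblotted for p-STAT3 (Tyr705), STAT3, Mcl-1, cyclin D1, survivin, SOCS-1, SOCS-3 and PARP.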

[2] = molecular target: Tyrosine-protein phosphatase non-receptor type 6 (Homo sapiens) (UniProt P29350); assay: Induction of SHP1 activation in human PLC5 cell lysate at 10 uM after 24 hrs; format: cell-based
Procedure, shortened: (§2)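 PLC5 cells were treated with compound for 24 h. SHP-1 was immunoprecipitated from lysates and its phosphatase activity measured with the EnzChek tyrosine phosphatase kit. Mean ± SD, N = 3.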

[3] = molecular target: Tyrosine-protein phosphatase non-receptor type 6 (Homo sapiens) (UniProt P29350); assay: Induction of SHP1 activation in human PLC5 cells assessed as repression of CCND1 expression at 5 to 10 uM after 24 hrs by Western blot method; format: cell-based; procedure, shortened: as §1
[4] = molecular target: Tyrosine-protein phosphatase non-receptor type 6 (Homo sapiens) (UniProt P29350); assay: Induction of SHP1 activation in human PLC5 cells assessed as effect on SOCS-3 level at 5 to 10 uM after 24 hrs by Western blot method; format: cell-based; procedure, shortened: as §1
[5] = Growth inhibition of human PLC5 cells after 24 hrs by MTT assay; format: functional, cell-based; conditions: PLC5, 24 h
Procedure, shortened: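 PLC5 cells were grown in DMEM with 10% FBS, penicillin, streptomycin and amphotericin B at 37 °C in 5% CO2. Cells were seeded in 96-well plates for 24 h, then exposed to agents in DMSO (0.1% final) in DMEM for 24 h; range 0.1–15 µM. MTT at 0.5 mg/mL was added for 2 h and absorbance read at 570 nm. Six replicates; IC50 derived.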

[6] = molecular target: Tyrosine-protein phosphatase non-receptor type 6 (Homo sapiens) (UniProt P29350); assay: Induction of SHP1 activation in human PLC5 cells assessed as repression of Mcl-1 expression at 5 to 10 uM after 24 hrs by Western blot method; format: cell-based; procedure, shortened: as §1
[7] = molecular target: Tyrosine-protein phosphatase non-receptor type 6 (Homo sapiens) (UniProt P29350); assay: Induction of SHP1 activation in IL-6-stimulated human PLC5 cells assessed as reduction of p-STAT3 at 10 uM after 24 hrs by ELISA; format: cell-based
Procedure, shortened: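 PLC5 cells were pre-stimulated with IL-6 at 25 ng/mL for 30 min, then treated with 10 µM compound for 24 h. Phospho-STAT3 was measured by ELISA against a DMSO control. Mean ± SD, N = 3.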

[8] = molecular target: Tyrosine-protein phosphatase non-receptor type 6 (Homo sapiens) (UniProt P29350); assay: Induction of SHP1 activation in human PLC5 cells assessed as reduction of p-STAT3 at 5 to 10 uM after 24 hrs by Western blot method; format: cell-based; procedure, shortened: as §1
[9] = molecular target: Tyrosine-protein phosphatase non-receptor type 6 (Homo sapiens) (UniProt P29350); assay: Induction of SHP1 activation in human PLC5 cells assessed as effect on SOCS-1 level at 5 to 10 uM after 24 hrs by Western blot method; format: cell-based; procedure, shortened: as §1
[10] = molecular target: Tyrosine-protein phosphatase non-receptor type 6 (Homo sapiens) (UniProt P29350); assay: Induction of SHP1 activation in human PLC5 cell lysate after 24 hrs; format: cell-based; procedure, shortened: as §2
[11] = molecular target: Tyrosine-protein phosphatase non-receptor type 6 (Homo sapiens) (UniProt P29350); assay: Induction of SHP1 activation in human PLC5 cells assessed as PARP cleavage at 5 to 10 uM after 24 hrs by Western blot method; format: cell-based; procedure, shortened: as §1
[12] = molecular target: Tyrosine-protein phosphatase non-receptor type 6 (Homo sapiens) (UniProt P29350); assay: Induction of SHP1 activation in human PLC5 cells at 1 to 15 uM after 24 hrs; format: cell-based; procedure, shortened: as §2
Mus musculus [13] = assay: Inhibition of STAT3 phosphorylation in tumor of athymic NCr mouse xenografted with PLC5 cells at 10 mg/kg, po once daily for 3 weeks by Western blot method; format: functional, organism-based; parameters: dose 10 mg/kg
Procedure, shortened: (§3)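 Tumors came from PLC5 xenografts in nude mice dosed at 10 mg/kg/day p.o. for three weeks, with vehicle Cremophor EL/ethanol (50:50). Tumor extracts were assayed for p-STAT3 by western blot and for SHP-1 phosphatase activity.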

Mus musculus [14] = assay: Induction of SHP1 activity in tumor of athymic NCr mouse xenografted with PLC5 cells at 10 mg/kg, po once daily for 3 weeks; format: functional, organism-based; parameters: dose 10 mg/kg; procedure, shortened: as §3
PLC5 = assay: Antitumor activity against PLC5 cells xenografted in athymic NCr mouse assessed as tumor growth inhibition at 10 mg/kg, po once daily for 3 weeks; format: functional, organism-based; parameters: dose 10 mg/kg
Procedure, shortened: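 Male NCr athymic nude mice, 5–7 weeks old, bearing PLC5 tumors. Dosing began when tumors reached 100 mm3: 10 mg/kg p.o. once daily for three weeks. Vehicle was Cremophor EL/95% ethanol (50:50), given to controls. Read-out was tumor growth.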

[15] = Ratio of SC-1 IC50 to compound IC50 for human PLC5 cells; format: functional

Compound	IC50 [5]	Activity [7]	other results
CNC(=O)c1cc(Oc2cccc(NCc3cccc(OC(F)(F)F)c3)c2)ccn1	> 15 µM	inactive	Activity [1]: inactive; Activity [2]: inactive; Activity [3]: inactive; Activity [4]: inactive; Activity [6]: inactive; Activity [8]: inactive; Activity [9]: inactive
Nc1cc(Oc2cccc(NCc3cccc(OC(F)(F)F)c3)c2)ccc1[N+](=O)[O-]	8.3 µM	Active	–
N#Cc1ccc(Oc2cccc(NC(=O)Nc3ccc(Cl)c(C(F)(F)F)c3)c2)cc1 [SC-43]	0.5 µM	Active	Activity [1]: Active; Activity [10]: Dose-dependent effect; Activity [2]: Active; Activity [3]: Active; Activity [4]: inactive; Activity [6]: Active; Activity [8]: Active; Activity [11]: Active; Activity [9]: inactive
O=c1[nH]c2ccc(Oc3cccc(NCc4cccc(OC(F)(F)F)c4)c3)cc2[nH]1	10.2 µM	Active	–
N#Cc1ccc(Oc2cccc(NC(=O)c3ccccc3)c2)cc1	> 15 µM	inactive	–
CNC(=O)c1cc(Oc2cccc(NC(=O)c3ccccc3)c2)ccn1	> 15 µM	inactive	–
CNC(=O)c1cc(Oc2cccc(NS(=O)(=O)c3ccccc3)c2)ccn1	> 15 µM	inactive	–
Nc1ccc(Oc2cccc(NS(=O)(=O)c3cccc(C(F)(F)F)c3)c2)cc1N	> 15 µM	inactive	–
CNC(=O)c1cc(Oc2cccc(NS(=O)(=O)c3cccc(C(F)(F)F)c3)c2)ccn1	8.4 µM	Active	–
N#Cc1ccc(Oc2cccc(NC(=O)Nc3cccc(F)c3)c2)cc1	3.3 µM	Active	–
CNC(=O)c1cc(Oc2cccc(NC(=O)Nc3cccc(F)c3)c2)ccn1	> 15 µM	inactive	–
COc1ccc(CNC(=O)NCc2ccc(Oc3ccc(C#N)cc3)cc2)cc1OC	10.5 µM	Active	–
C[C@@H](NC(=O)Nc1ccc(Oc2ccc(C#N)cc2)cc1)c1cccc2ccccc12	> 15 µM	inactive	–
N#Cc1ccc(Oc2cccc(NS(=O)(=O)c3ccccc3)c2)cc1	> 15 µM	inactive	–
N#Cc1ccc(Oc2cccc(NS(=O)(=O)c3cccc(C(F)(F)F)c3)c2)cc1	2.2 µM	Active	–
Nc1ccc(Oc2cccc(NCc3cccc(OC(F)(F)F)c3)c2)cc1N	> 15 µM	inactive	–
Cc1ccc(NC(=O)Nc2ccc(Cl)c(C(F)(F)F)c2)cc1Oc1ccc(C#N)cc1	4.5 µM	Active	–
COc1ccc(CNC(=O)Nc2ccc(Oc3ccc(C#N)cc3)cc2)cc1OC	12.3 µM	Active	–
Nc1cc(Oc2cccc(NC(=O)Nc3ccc(Cl)c(C(F)(F)F)c3)c2)ccc1[N+](=O)[O-]	1.2 µM	Active	–
Nc1cc(Oc2cccc(NS(=O)(=O)c3cccc(C(F)(F)F)c3)c2)ccc1[N+](=O)[O-]	3.9 µM	Active	–
O=c1[nH]c2ccc(Oc3cccc(NS(=O)(=O)c4cccc(C(F)(F)F)c4)c3)cc2[nH]1	11.5 µM	Active	–
CNC(=O)c1cc(Oc2ccc(NC(=O)Nc3ccc(Cl)c(C(F)(F)F)c3)cc2)ccn1	–	–	Activity [12]: Active
N#Cc1ccc(Oc2ccc(CNC(=O)NCc3cccc(OC(F)(F)F)c3)cc2)cc1	> 15 µM	inactive	–
N#Cc1ccc(Oc2cccc(NCc3cccc(OC(F)(F)F)c3)c2)cc1	> 15 µM	inactive	–
N#Cc1ccc(Oc2ccc(CNC(=O)Nc3ccc(Cl)c(C(F)(F)F)c3)cc2)cc1	2.1 µM	Active	inhibition (Mus musculus [13]): Active; Activity [2]: Active; Activity (Mus musculus [14]): Active; TGI (PLC5): Active; Ratio IC50 [15]: 4
